# Assay results as given in ChEMBL document CHEMBL4706775, “Discovery of Arylsulfonamide Na1.7 Inhibitors: IVIVC, MPO Methods, and Optimization of Selectivity Profile” (ACS Med Chem Lett, 2021).
# Columns and labels:
# [1] = molecular target: Sodium channel protein type 9 subunit alpha (Homo sapiens, UniProt Q15858); assay: Inhibition of human Nav1.7 alpha expressed in HEK293 cells incubated for 5 mins with 6 consecutive train pulses to -10 mV at 0.1 Hz and holding potential of -65 mV by Qube-automated patch clamp assay; format: cell-based
# Sequence of Sodium channel protein type 9 subunit alpha (Q15858 whole entry): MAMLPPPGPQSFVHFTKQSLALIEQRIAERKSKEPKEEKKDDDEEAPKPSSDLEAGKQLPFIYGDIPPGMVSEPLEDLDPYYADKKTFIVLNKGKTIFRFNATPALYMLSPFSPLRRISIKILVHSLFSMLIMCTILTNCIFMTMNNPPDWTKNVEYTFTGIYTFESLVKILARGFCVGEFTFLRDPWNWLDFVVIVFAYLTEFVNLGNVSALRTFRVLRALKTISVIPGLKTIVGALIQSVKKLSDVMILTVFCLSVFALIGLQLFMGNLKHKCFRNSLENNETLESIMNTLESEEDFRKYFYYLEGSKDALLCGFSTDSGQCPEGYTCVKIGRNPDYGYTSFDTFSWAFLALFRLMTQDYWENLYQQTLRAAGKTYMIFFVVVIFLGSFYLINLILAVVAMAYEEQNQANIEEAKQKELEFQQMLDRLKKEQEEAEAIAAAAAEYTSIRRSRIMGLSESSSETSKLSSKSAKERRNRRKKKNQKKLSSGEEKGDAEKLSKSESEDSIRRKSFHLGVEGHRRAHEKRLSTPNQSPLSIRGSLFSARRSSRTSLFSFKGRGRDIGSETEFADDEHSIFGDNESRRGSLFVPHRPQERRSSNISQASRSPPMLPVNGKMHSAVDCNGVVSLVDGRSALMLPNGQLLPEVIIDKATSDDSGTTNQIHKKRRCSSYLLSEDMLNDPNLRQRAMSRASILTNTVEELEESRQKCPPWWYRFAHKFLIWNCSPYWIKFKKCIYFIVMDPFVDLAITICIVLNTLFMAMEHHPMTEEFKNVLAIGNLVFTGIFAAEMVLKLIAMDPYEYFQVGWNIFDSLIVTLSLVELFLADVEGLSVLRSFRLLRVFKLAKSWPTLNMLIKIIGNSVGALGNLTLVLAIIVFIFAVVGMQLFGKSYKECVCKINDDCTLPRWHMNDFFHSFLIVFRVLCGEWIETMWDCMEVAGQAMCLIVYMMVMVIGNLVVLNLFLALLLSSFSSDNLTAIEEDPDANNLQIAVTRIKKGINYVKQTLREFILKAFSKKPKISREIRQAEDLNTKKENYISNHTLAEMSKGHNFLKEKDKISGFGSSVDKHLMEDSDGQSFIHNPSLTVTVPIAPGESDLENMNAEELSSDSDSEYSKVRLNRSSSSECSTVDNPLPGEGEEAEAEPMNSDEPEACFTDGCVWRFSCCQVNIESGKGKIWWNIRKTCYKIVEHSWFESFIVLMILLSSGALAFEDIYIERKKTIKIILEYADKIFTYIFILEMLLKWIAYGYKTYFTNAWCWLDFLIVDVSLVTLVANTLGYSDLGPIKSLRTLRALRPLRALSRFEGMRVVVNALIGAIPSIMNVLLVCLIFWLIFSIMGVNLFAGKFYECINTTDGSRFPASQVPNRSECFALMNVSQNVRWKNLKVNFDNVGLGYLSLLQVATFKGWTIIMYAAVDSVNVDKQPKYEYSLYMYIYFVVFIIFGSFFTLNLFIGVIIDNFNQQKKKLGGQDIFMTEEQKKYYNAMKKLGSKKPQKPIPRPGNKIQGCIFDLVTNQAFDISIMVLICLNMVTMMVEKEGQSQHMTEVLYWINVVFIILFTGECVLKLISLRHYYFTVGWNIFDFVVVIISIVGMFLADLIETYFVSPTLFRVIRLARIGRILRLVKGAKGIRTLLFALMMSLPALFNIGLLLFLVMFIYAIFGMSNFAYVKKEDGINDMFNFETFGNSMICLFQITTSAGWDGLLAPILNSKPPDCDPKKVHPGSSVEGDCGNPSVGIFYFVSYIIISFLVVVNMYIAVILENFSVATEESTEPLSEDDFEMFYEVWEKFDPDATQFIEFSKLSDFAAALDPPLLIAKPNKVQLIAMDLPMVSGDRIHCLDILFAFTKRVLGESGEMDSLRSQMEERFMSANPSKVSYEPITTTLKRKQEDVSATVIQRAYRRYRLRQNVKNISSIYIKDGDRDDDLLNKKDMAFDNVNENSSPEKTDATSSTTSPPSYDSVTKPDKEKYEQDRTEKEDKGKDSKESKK
# [2] = molecular target: Sodium channel protein type 8 subunit alpha (Homo sapiens, UniProt Q9UQD0); assay: Inhibition of human Nav1.6 alpha expressed in HEK293 cells incubated for 5 mins with 6 consecutive train pulses to -10 mV at 0.1 Hz and holding potential of -65 mV by Qube-automated patch clamp assay; format: ADME, cell-based
# Sequence of Sodium channel protein type 8 subunit alpha (Q9UQD0 whole entry): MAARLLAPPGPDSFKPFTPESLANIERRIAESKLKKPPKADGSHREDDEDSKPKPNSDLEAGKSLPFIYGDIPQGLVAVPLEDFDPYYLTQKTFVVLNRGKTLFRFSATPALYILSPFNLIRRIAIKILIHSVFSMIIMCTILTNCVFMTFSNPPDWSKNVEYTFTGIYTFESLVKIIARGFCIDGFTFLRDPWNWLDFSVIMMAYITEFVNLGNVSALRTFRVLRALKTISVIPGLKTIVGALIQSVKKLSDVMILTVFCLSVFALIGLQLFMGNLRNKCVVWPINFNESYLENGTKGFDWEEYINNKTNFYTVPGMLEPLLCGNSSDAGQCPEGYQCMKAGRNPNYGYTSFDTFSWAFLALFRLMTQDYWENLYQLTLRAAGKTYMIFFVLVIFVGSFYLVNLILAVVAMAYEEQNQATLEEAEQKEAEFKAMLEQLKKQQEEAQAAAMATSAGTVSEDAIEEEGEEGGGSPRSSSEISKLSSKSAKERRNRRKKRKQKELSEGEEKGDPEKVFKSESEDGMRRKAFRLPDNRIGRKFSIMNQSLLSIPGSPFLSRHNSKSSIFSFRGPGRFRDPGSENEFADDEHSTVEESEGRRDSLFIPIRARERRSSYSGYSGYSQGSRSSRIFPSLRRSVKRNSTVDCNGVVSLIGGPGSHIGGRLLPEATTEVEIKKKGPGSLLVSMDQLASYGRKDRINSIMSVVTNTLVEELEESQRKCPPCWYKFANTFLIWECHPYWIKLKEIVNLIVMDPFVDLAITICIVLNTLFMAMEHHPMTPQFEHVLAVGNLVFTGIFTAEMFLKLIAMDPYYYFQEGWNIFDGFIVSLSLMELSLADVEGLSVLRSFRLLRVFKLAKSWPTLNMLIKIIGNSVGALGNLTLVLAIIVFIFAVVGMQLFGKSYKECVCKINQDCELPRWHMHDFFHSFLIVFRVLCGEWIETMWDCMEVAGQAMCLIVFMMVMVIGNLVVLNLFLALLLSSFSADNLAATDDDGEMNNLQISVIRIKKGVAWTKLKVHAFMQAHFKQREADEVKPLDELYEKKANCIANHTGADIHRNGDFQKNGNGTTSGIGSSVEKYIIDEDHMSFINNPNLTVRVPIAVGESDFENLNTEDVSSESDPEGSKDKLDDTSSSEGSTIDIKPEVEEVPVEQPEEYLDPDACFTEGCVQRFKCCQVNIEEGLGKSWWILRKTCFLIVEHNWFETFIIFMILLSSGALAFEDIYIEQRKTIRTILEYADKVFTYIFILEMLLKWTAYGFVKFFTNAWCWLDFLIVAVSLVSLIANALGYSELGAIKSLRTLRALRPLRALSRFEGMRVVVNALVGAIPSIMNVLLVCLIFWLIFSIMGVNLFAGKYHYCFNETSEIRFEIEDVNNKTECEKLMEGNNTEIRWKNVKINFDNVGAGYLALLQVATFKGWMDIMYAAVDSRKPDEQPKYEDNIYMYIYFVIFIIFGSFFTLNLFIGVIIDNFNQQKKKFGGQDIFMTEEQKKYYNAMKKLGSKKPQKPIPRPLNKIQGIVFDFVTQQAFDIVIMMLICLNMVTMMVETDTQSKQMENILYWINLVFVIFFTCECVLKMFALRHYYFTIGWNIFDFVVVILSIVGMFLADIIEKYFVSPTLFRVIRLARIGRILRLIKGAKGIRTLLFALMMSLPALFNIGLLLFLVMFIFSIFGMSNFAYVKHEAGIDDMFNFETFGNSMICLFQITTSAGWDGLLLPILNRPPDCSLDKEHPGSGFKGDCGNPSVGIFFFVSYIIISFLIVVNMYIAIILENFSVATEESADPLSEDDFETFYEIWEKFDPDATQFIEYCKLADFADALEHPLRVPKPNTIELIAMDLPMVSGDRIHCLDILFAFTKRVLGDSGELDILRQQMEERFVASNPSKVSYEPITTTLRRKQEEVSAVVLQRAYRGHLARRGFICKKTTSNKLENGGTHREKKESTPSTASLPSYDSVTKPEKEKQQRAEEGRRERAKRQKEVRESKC
# [3] = Apparent permeability in MDCK cells by Monolayer assay; format: ADME, cell-based, Canis lupus familiaris; conditions: dog
# [4] = Inhibition of rhesus monkey Nav1.7 alpha expressed in HEK293 cells; format: cell-based, Macaca mulatta
# [5] = Protein binding in mouse plasma; format: ADME, cell-free; conditions: read-out: PPB (converted)
# [6] = Protein binding in human plasma; format: ADME, cell-free; conditions: read-out: PPB (converted)
# [7] = Protein binding in rhesus monkey plasma; format: ADME, cell-free, Macaca mulatta; conditions: read-out: PPB (converted)
# P-glycoprotein [8] = assay: Substrate activity at human p-glycoprotein assessed as efflux ratio of permeability across basal to apical membrane over apical to basal membrane; format: ADME; conditions: not told
# P-glycoprotein [9] = assay: Substrate activity at rat p-glycoprotein assessed as efflux ratio of permeability across basal to apical membrane over apical to basal membrane; format: ADME; conditions: not told
# [10] = Drug concentration in mouse brain at 100 mg/kg, po measured after 1.25 hrs; format: ADME, organism-based; conditions: read-out: Ct
# [11] = Drug concentration in mouse plasma at 100 mg/kg, po measured after 1.25 hrs; format: ADME, organism-based
# [12] = Drug concentration in mouse CSF at 100 mg/kg, po measured after 1.25 hrs; format: ADME, organism-based, Cerebrospinal fluid; conditions: read-out: Ct
# [13] = Kinetic solubility of compound at pH 2 by HPLC analysis; format: physicochemical; conditions: buffer, read-out: Kinetic_solubility
# [14] = Kinetic solubility of compound at pH 7 by HPLC analysis; format: physicochemical; conditions: buffer, read-out: Kinetic_solubility
# Cytochrome P450 3A4 = Cytochrome P450 3A4 (Homo sapiens, UniProt P08684); assay: Inhibition of CYP3A4 (unknown origin); format: ADME
# Cytochrome P450 2C9 = Cytochrome P450 2C9 (Homo sapiens, UniProt P11712); assay: Inhibition of CYP2C9 (unknown origin); format: ADME
# Sequence of Cytochrome P450 2C9 (P11712 whole entry): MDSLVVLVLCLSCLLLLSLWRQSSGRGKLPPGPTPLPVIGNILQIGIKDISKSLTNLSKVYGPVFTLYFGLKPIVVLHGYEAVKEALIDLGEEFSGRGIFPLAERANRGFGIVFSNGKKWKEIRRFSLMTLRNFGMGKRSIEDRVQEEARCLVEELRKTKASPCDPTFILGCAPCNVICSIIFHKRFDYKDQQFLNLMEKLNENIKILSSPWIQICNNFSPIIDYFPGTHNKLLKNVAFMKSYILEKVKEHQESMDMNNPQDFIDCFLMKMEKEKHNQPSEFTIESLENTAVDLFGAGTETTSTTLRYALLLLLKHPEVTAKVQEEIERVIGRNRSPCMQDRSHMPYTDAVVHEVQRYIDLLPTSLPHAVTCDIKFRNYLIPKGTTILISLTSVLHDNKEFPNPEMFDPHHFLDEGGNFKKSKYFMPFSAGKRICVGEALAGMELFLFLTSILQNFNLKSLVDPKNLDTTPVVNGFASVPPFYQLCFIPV
# Cytochrome P450 2D6 = Cytochrome P450 2D6 (Homo sapiens, UniProt P10635); assay: Inhibition of […] (unknown origin); format: ADME
# Sequence of Cytochrome P450 2D6 (P10635 whole entry): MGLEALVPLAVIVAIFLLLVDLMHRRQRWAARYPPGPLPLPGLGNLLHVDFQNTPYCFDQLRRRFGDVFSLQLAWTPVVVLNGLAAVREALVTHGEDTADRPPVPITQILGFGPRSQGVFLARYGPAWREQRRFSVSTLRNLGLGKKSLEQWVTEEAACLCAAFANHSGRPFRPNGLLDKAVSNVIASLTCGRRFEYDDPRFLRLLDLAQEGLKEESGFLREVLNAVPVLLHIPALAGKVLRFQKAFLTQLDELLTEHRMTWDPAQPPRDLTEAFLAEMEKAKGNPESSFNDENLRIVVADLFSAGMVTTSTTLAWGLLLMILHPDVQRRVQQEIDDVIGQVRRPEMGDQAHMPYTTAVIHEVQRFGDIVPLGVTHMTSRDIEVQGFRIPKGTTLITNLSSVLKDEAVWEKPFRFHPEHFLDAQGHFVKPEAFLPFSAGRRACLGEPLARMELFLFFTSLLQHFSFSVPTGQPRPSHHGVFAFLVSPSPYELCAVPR
# [15] = molecular target: T1, Nuclear receptor subfamily 1 group I member 2 (Homo sapiens, UniProt O75469); assay: Activation of PXR (unknown origin); format: ADME
# T1 sequence (O75469 whole entry): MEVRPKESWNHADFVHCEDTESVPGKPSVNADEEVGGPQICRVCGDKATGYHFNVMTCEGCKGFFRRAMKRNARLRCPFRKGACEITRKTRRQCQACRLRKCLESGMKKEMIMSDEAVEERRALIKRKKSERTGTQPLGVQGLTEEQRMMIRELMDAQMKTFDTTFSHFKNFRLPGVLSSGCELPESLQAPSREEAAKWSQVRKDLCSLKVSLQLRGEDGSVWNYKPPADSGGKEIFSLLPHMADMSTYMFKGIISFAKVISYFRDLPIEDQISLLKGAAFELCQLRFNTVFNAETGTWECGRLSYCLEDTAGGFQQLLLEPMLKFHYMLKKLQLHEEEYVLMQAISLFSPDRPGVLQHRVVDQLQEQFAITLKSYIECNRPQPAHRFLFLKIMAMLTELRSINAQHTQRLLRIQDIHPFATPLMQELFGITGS
# [16] = Clearance in rat; format: ADME; conditions: in vivo
# [17] = Volume of distribution at steady state in rat; format: ADME; conditions: in vivo, read-out: Vdss
# [18] = Half life in rat; format: ADME; conditions: in vivo
# [19] = Intrinsic Clearance in dog; format: ADME, Canis lupus familiaris
# [20] = Volume of distribution at steady state in dog; format: ADME, Canis lupus familiaris; conditions: in vivo, read-out: Vdss
# [21] = Half life in dog; format: ADME, Canis lupus familiaris; conditions: in vivo
# [22] = Intrinsic Clearance in rhesus monkey; format: ADME, Macaca mulatta
# [23] = Volume of distribution at steady state in rhesus monkey; format: ADME, Macaca mulatta; conditions: in vivo, read-out: Vdss
# [24] = Half life in rhesus monkey; format: ADME, Macaca mulatta; conditions: in vivo
# Mus musculus [25] = assay: Reversal of formalin-induced nociception in po dosed C57BL/6 mouse pretreated with compound for 15 mins followed by formalin challenge and measured after 20 to 35 mins; format: functional; conditions: time min <=75
# Procedure, shortened: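 C57BL/6 mice given compound orally at three dose levels or vehicle (10% Tween 80, 5 mL/kg) 15 min before formalin injection; nociceptive behaviors scored in phase 1 and phase 2; N = 8/group; within-subject ANOVA and 1-sample t test versus vehicle.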
# [26] = Drug concentration in plasma of formalin-induced C57BL/6 mouse model of formalin-induced pain at 30 mg/kg, po pretreated with compound for 15 mins followed by formalin challenge and measured after […]; format: ADME, organism-based
# [27] = Drug concentration in plasma of formalin-induced C57BL/6 mouse model of formalin-induced pain at 100 mg/kg, po pretreated with compound for 15 mins followed by formalin challenge and measured after […]; format: ADME, organism-based
# [28] = Drug concentration in plasma of formalin-induced C57BL/6 mouse model of formalin-induced pain at 300 mg/kg, po pretreated with compound for 15 mins followed by formalin challenge and measured after […]; format: ADME, organism-based
# [29] = Selectivity ratio of IC50 for human Nav 1.6 alpha expressed in HEK293 cells to IC50 for human Nav 1.7 alpha expressed in HEK293 cells
# Mus musculus [30] = organism: Mus musculus; assay: Analgesic activity in mouse models of formalin-induced nociception assessed as reduction in paw pain; format: functional
# [31] = Oral bioavailability in rhesus monkey; format: ADME, organism-based, Macaca mulatta; conditions: in vivo
# [32] = Oral bioavailability in rat; format: ADME, organism-based; conditions: in vivo
# [33] = Oral bioavailability in dog; format: ADME, organism-based, Canis lupus familiaris; conditions: in vivo
# Nav1.5 = Nav1.5 (Homo sapiens, UniProt Q14524); assay: Inhibition of human Nav1.5 alpha expressed in HEK293 cells expressed in HEK293 cells incubated for 5 mins with 6 consecutive train pulses to -10 mV at 0.1 Hz and holding potential of -65 mV by Qube-automated patch clamp assay; format: ADME, cell-based; conditions: HEK293 cells expressing human Nav1.5 alpha
# [34] = Selectivity ratio of IC50 for human Nav 1.5 expressed in HEK293 cells to IC50 for human Nav 1.7 alpha expressed in HEK293 cells
# [35] = Dissociation constant, pKa of the sulfonamide compound; format: physicochemical
# [36] = Dissociation constant, pKa of the amine compound; format: physicochemical
# PXR = molecular target: T2, PXR (Homo sapiens, UniProt O75469); assay: Activation of PXR (unknown origin) relative to control; format: ADME
# T2 sequence (O75469 whole entry): T1 sequence (O75469 whole entry)
# [37] = Distribution coefficient, log D of the compound by MSD HPLC analysis; format: physicochemical; conditions: octanol/water
# [38] = Clearance in dog; format: ADME, Canis lupus familiaris; conditions: in vivo
# [39] = Clearance in rhesus monkey; format: ADME, Macaca mulatta; conditions: in vivo
# [40] = Unbound plasma concentration in rhesus monkey at 19.2 mg/kg; format: ADME, organism-based, Macaca mulatta; conditions: in vivo
# Procedure, shortened: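 Anesthetized rhesus monkeys, n = 4, imaged by olfactory-bulb fMRI over 2 h; IV infusion in 30% Captisol (~8 mL/animal) started at 1 h and continued for 1 h; unbound plasma concentration determined alongside olfactory inhibition.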
# Mus musculus [41] = assay: Analgesic activity against formalin-induced nociception in po dosed C57BL/6J mouse pretreated with compound for 15 mins followed by formalin challenge and measured after […]; format: functional, organism-based
# [42] = Intrinsic clearance in rat at 0.05 mg/kg, iv administered as cassette dose or 2 mg/kg, iv administered as single dose; conditions: in vivo
smiles,measurement,setting,value
CN[C@H](CNc1cc(F)c(S(=O)(=O)Nc2ncns2)cc1Cl)Cc1ccccc1,IC50,[1],1090 nM
same,IC50,[2],> 34000 nM
CN[C@H](CNc1cc(F)c(S(=O)(=O)Nc2ncc(F)s2)cc1Cl)CC(C)(C)C.Cl,IC50,[1],300 nM
same,IC50,[2],18700 nM
same,Papp,[3],8 ×10⁻⁶ cm/s
same,IC50,[4],310 nM
same,fraction unbound,[5],0.06
same,fraction unbound,[6],0.02
same,fraction unbound,[7],0.02
same,efflux ratio,P-glycoprotein [8],4.9
same,efflux ratio,P-glycoprotein [9],> 14
same,concentration at 1.25 h,[10],0.1 µM
same,concentration at 1.25 h,[11],4.9 µM
same,concentration at 1.25 h,[12],0.005 µM
same,solubility kinetic,[13],170 µM
same,solubility kinetic,[14],148 µM
same,IC50,Cytochrome P450 3A4,> 50000 nM
same,IC50,Cytochrome P450 2C9,28000 nM
same,IC50,Cytochrome P450 2D6,20000 nM
same,EC50,[15],10000 nM
same,clearance,[16],29 mL/min/kg
same,Vd,[17],2.1 L/kg
same,half-life,[18],2.5 h
same,CLint scaled,[19],200 mL/min/kg
same,Vd,[20],0.8 L/kg
same,half-life,[21],6 h
same,CLint scaled,[22],610 mL/min/kg
same,Vd,[23],0.3 L/kg
same,half-life,[24],1.3 h
same,EC90,Mus musculus [25],360 nM
same,concentration at 1.75 h,[26],3.27 µM
same,concentration at 1.75 h,[27],6.64 µM
same,concentration at 1.75 h,[28],8.86 µM
same,Ratio IC50,[29],60
same,IC90,Mus musculus [30],220 nM
same,bioavailability,[31],2%
same,bioavailability,[32],100%
same,bioavailability,[33],25%
same,IC90 at 5 min,Nav1.5,3600 nM
same,Ratio IC50,[34],>390
same,pKa,[35],5.4
same,pKa,[36],9
same,Emax,PXR,80%
same,logD,[37],1.7
same,clearance,[38],4.5 mL/min/kg
same,clearance,[39],11 mL/min/kg
same,Cp(f),[40],1.5 µM
same,IC50,"Mus musculus [41]; Mus musculus, C57BL/6J",4080 nM
same,IC90,Mus musculus [41]; time 1.75 hrs,6040 nM
same,CL,[42],1670 mL/min/kg
CN[C@H](CNc1cc(F)c(S(=O)(=O)Nc2nccs2)cc1Cl)Cc1ccccc1,IC50,[1],240 nM
same,IC50,[2],> 34000 nM
same,Papp,[3],10 ×10⁻⁶ cm/s
same,CL,[42],4820 mL/min/kg
CN[C@H](CNc1cc(F)c(S(=O)(=O)Nc2ncc(F)s2)cc1Cl)CC12CC(C1)C2,IC50,[1],120 nM
same,IC50,[2],> 34000 nM
same,Papp,[3],10 ×10⁻⁶ cm/s
same,CL,[42],2300 mL/min/kg
CN(C)[C@H](CNc1cc(F)c(S(=O)(=O)Nc2nccs2)cc1Cl)Cc1ccccc1,IC50,[1],850 nM
same,IC50,[2],> 34000 nM
CN[C@H](CNc1cc(F)c(S(=O)(=O)Nc2ncc(F)s2)cc1Cl)CC1CC1,IC50,[1],5540 nM
same,IC50,[2],> 34000 nM
same,Papp,[3],3 ×10⁻⁶ cm/s
same,CL,[42],380 mL/min/kg
CN[C@H](CNc1cc(F)c(S(=O)(=O)Nc2ncc(F)s2)cc1Cl)CC1(C)CC1,IC50,[1],720 nM
same,IC50,[2],> 34000 nM
same,Papp,[3],7 ×10⁻⁶ cm/s
same,CL,[42],830 mL/min/kg
CN[C@H](CNc1cc(F)c(S(=O)(=O)Nc2ncc(F)s2)cc1Cl)CC1CCC1,IC50,[1],1780 nM
same,IC50,[2],> 34000 nM
same,Papp,[3],5 ×10⁻⁶ cm/s
same,CL,[42],8090 mL/min/kg
CN[C@H](CNc1cc(F)c(S(=O)(=O)Nc2ncc(F)s2)cc1Cl)Cc1ccccc1,IC50,[1],400 nM
same,IC50,[2],> 34000 nM
same,Papp,[3],8 ×10⁻⁶ cm/s
same,CL,[42],3020 mL/min/kg
CN[C@H](CNc1cc(F)c(S(=O)(=O)Nc2ncc(F)s2)cc1Cl)C[Si](C)(C)C,IC50,[1],44 nM
same,IC50,[2],3130 nM
same,CL,[42],500 mL/min/kg
O=S(=O)(Nc1nccs1)c1cc(Cl)c(NCC2(Cc3ccccc3)CCCN2)cc1F (configuration not stated),IC50,[1],25 nM
same,IC50,[2],420 nM
same,Papp,[3],13 ×10⁻⁶ cm/s
same,CL,[42],5830 mL/min/kg
N[C@H](CNc1cc(F)c(S(=O)(=O)Nc2nccs2)cc1Cl)Cc1ccccc1,IC50,[1],> 34000 nM
same,IC50,[2],> 34000 nM
CC1(CNc2cc(F)c(S(=O)(=O)Nc3nccs3)cc2Cl)CCCN1 (stereo in doubt; 4),IC50,[1],2970 nM
same,IC50,[2],2080 nM
CC1(CNc2cc(F)c(S(=O)(=O)Nc3nccs3)cc2Cl)CCCN1 (stereo in doubt; 5),IC50,[1],900 nM
same,IC50,[2],860 nM
O=S(=O)(Nc1nccs1)c1cc(Cl)c(NCC2CCCN2)cc1F (stereo in doubt; 6),IC50,[1],> 34000 nM
same,IC50,[2],> 34000 nM
O=S(=O)(Nc1nccs1)c1cc(Cl)c(NCC2CCCN2)cc1F (stereo in doubt; 7),IC50,[1]; hek293,> 34000 nM
same,IC50,[2]; hek293,> 34000 nM
CNC(C)(CNc1cc(F)c(S(=O)(=O)Nc2nccs2)cc1Cl)Cc1ccccc1 (stereo in doubt; 9),IC50,[1],> 34000 nM
same,IC50,[2],> 34000 nM
CNC(C)(CNc1cc(F)c(S(=O)(=O)Nc2nccs2)cc1Cl)Cc1ccccc1 (stereo in doubt; 10),IC50,[1],1140 nM
same,IC50,[2]; hek293,> 34000 nM
